Test results reported in ChEMBL document CHEMBL5331087, “Targeted AURKA degradation: Towards new therapeutic agents for neuroblastoma” (Eur J Med Chem, 2023).
Active and inactive are the calls of the source. The rule behind the calls is not given here.

Assays:
[1] = molecular target: T1, Protein cereblon/Aurora kinase A (Homo sapiens) (UniProt O14965+Q96SW2); assay: PROTAC activity at AURKA/CRBN in human NGP cells assessed as AURKA degradation at 10 to 1000 nM measured for 24 hrs in presence of MK-5108 by Western blot analysis; format: cell-based; conditions: dose 10-1000 nM
[2] = molecular target: T1, Protein cereblon/Aurora kinase A (Homo sapiens); assay: PROTAC activity at AURKA/CRBN in human NGP cells assessed as AURKA degradation at 10 to 1000 nM measured for 24 hrs in presence of thalidomide by Western blot analysis; format: cell-based; conditions: dose 10-1000 nM
[3] = molecular target: T2, N-myc proto-oncogene protein (Homo sapiens) (UniProt P04198); assay: Induction of MYCN degradation in human NGP cells at 500 nM measured for 72 hrs by Western blot analysis relative to control; format: cell-based
T2 sequence (whole entry): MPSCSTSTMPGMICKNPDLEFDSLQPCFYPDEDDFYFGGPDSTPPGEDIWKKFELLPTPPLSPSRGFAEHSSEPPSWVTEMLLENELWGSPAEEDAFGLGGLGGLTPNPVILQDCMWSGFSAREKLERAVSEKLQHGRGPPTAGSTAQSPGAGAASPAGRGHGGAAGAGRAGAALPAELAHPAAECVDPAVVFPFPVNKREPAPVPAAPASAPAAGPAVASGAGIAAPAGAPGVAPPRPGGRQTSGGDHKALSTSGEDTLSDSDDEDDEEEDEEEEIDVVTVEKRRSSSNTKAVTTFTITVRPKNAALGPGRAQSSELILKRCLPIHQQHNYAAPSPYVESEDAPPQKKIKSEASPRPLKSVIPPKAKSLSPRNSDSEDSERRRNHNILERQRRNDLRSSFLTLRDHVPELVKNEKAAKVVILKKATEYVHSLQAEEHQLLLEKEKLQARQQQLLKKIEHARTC
Summary of the method: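 NGP cells were treated with 500 nM compound and harvested at 0, 1, 3, 6, 24, 48 and 72 h. RIPA lysates (35 µg) were run on 10% SDS-PAGE and blotted to nitrocellulose. AURKA and MYCN were probed with vinculin as loading control and quantified by densitometry. Values are percent remaining relative to the DMSO control at each timepoint (n = 3).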

SK-N-AS = assay: Antiproliferative activity against human SK-N-AS cells assessed as reduction in cell viability incubated for 48 hrs; format: functional, cell-based; conditions: Homo sapiens, SK-N-AS, 48 h; read-out: IC50
Summary of the method: (§1)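 Cells were grown in RPMI 1640 with 10% FCS and 2 mM L-glutamine. Seeding was 4500 cells/well for NGP, IMR-32 and N206, and 2100 cells/well for SK-N-AS, with adherence overnight. Compound was dispensed over a concentration range in triplicate. Confluence was imaged live for 48 h and normalised to the DMSO control. Absolute IC50 came from a four-parameter variable-slope fit (n = 4).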

[4] = Antiproliferative activity against human N206 cells assessed as reduction in cell viability incubated for 48 hrs; format: functional, cell-based; summary of the method: as §1
IMR-32 = assay: Antiproliferative activity against human IMR-32 cells assessed as reduction in cell viability incubated for 48 hrs relative to control; format: functional
Summary of the method: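 Cells grown in RPMI 1640 with 10% fetal calf serum, 2 mM L-glutamine and penicillin/streptomycin at 37 °C, 5% CO2. Seeded at 4500 (IMR-32) or 2100 (SK-N-AS) cells/well in 384-well plates and left to adhere overnight. Concentration range dispensed in triplicate. Confluence tracked by IncuCyte live-cell imaging, and 48h values normalized to DMSO. Absolute IC50 taken from a four-parameter variable-slope fit (n = 4).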

[5] = molecular target: T1, Protein cereblon/Aurora kinase A (Homo sapiens); assay: PROTAC activity at AURKA/CRBN in human NGP cells assessed as increase in pCHK1 level at 10 to 1000 nM measured for 24 hrs by immunoblotting analysis; format: cell-based; conditions: dose 10-1000 nM
[6] = molecular target: T1, Protein cereblon/Aurora kinase A (Homo sapiens); assay: PROTAC activity at AURKA/CRBN in human NGP cells assessed as increase in pRPA32 level at 10 to 1000 nM measured for 24 hrs by immunoblotting analysis; format: cell-based; conditions: dose 10-1000 nM
[7] = Growth inhibition of patient derived NB059 Neuroblastoma organoid assessed as reduction in viability incubated for 48 hrs by CellTiter Glo 3D assay; format: functional, tissue-based, Homo sapiens; conditions: in the assay text read “120 hrs” for “48 hrs”
Summary of the method: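 Patient-derived organoids were dissociated to single cells with Accutase and seeded in NB organoid medium at 5000 (000GKX), 20000 (NB059), 5000 (NB067) or 3000 (NB139) cells/well. Compound was added after 24 h over a concentration range in triplicate, with DMSO matched. Incubation was 120 h at 37 °C and 5% CO2. Viability was read by CellTiter-Glo 3D, and absolute IC50 derived (n = 1).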

[8] = Growth inhibition of patient derived NB067 Neuroblastoma organoid assessed as reduction in viability incubated for […] by CellTiter Glo 3D assay relative to control; format: functional; conditions: Homo sapiens
[9] = molecular target: T1, Protein cereblon/Aurora kinase A (Homo sapiens); assay: PROTAC activity at AURKA/CRBN in human NGP cells assessed as AURKA degradation at 10 to 1000 nM measured for 24 hrs by Western blot analysis relative to control; format: cell-based; conditions: dose 10-1000 nM
Summary of the method: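 NGP cells were seeded at about 2×10^6 per flask, adhered for 48 h, and were then treated for 24 h with DMSO matched. Lysis was in RIPA with protease/phosphatase inhibitors. AURKA was quantified by capillary Simple Western with peak areas normalised to vinculin. Fold change is relative to DMSO (mean ± SD, n = 3).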

T1 sequence (O14965 whole entry, looked up): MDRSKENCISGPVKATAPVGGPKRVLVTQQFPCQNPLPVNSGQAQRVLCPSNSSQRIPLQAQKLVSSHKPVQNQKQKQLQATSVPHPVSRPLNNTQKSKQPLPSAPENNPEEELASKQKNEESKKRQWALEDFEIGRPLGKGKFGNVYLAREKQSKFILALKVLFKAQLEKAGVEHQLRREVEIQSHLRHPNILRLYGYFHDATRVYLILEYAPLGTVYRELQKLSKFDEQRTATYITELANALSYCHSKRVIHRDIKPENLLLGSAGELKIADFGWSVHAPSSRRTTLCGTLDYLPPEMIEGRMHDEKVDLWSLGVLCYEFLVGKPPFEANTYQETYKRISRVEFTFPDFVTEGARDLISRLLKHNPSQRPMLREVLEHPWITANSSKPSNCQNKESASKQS
T1 sequence (Q96SW2 whole entry, looked up): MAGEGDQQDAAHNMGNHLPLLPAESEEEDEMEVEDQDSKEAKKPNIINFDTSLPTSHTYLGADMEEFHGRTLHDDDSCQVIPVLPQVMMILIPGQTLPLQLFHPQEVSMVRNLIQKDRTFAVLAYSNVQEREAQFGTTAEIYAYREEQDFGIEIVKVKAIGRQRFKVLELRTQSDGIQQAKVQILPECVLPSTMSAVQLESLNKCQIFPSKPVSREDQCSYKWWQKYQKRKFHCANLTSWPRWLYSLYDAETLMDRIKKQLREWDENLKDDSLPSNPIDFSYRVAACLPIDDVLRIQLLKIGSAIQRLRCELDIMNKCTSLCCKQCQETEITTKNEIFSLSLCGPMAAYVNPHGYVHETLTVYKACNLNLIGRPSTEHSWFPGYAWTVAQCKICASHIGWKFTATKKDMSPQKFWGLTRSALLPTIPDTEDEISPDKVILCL

- Activity [1]: inactive
- Activity [2]: inactive
- Activity [3]: 73%
- IC50 (SK-N-AS): 6.69 µM
- Activity [5]: Active
- Activity [6]: Active
- Emax [9]: 85%
SMILES: O=C1CCC(N2C(=O)c3cccc(OCCOCCOCCOCCNC(=O)[C@]4(Cc5cccc(Nc6nccs6)n5)CC[C@@H](Oc5cccc(Cl)c5F)CC4)c3C2=O)C(=O)N1 (stereo partly specified)
- IC50 [4]: Not Active
- Emax (IMR-32): 14.1%
- IC50 [7]: Not Active
- Emax [8]: 15.5%
